Data as given in ChEMBL document CHEMBL1140997 (Bioorg Med Chem, 2009).

Tests used:
[1] = Inhibition of TNFalpha induced NF-kappaB activation in human 293 cells after 24 hrs by luciferase reporter gene assay; type: cell-based; settings: HEK293, 24 h
In short: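 Cells incubated 24 h with TNFα (20 ng/ml) and test compounds, PBS-washed, lysed 10 min, luciferase read. Screen at 20 µg/ml; active compounds then run as dose-response in duplicate. Values are % of TNFα-treated control; IC50 from five serial dilutions, mean of two experiments.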

[2] = target: Prostaglandin G/H synthase 1 (Homo sapiens, UniProt P23219); assay: Inhibition of COX1
Prostaglandin G/H synthase 1, sequence (P23219 whole entry): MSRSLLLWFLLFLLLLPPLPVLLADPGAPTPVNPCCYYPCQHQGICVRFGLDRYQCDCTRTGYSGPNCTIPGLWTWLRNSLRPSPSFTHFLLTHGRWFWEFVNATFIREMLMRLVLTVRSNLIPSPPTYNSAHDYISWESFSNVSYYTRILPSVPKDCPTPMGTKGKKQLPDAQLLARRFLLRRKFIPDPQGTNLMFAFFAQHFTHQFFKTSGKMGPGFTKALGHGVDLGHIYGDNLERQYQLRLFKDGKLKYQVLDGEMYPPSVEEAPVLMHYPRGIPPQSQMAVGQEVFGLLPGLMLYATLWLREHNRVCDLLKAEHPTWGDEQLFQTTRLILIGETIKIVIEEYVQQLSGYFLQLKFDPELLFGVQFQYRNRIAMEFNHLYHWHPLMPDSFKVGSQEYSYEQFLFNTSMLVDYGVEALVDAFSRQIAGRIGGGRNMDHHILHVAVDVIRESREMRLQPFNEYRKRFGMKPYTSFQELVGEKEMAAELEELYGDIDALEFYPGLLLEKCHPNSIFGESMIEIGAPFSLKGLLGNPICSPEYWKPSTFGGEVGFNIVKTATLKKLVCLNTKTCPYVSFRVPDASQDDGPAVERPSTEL
In short: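 Reaction in 100 mM Tris-HCl pH 8.0 containing 1 µM heme, 500 µM phenol and 300 µM epinephrine, with enough COX-1 to make 150 ng/ml PGE2. Started with arachidonic acid (10 µM final), 10 min at room temperature, stopped into indomethacin. PGE2 measured by ELISA against a PGE2 standard curve. Values are % of solvent control; IC50 from four serial dilutions, mean of two experiments.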

[3] = target: T1, Prostaglandin G/H synthase 2 (Homo sapiens, UniProt P35354); assay: Inhibition of COX2
T1 sequence (P35354 whole entry): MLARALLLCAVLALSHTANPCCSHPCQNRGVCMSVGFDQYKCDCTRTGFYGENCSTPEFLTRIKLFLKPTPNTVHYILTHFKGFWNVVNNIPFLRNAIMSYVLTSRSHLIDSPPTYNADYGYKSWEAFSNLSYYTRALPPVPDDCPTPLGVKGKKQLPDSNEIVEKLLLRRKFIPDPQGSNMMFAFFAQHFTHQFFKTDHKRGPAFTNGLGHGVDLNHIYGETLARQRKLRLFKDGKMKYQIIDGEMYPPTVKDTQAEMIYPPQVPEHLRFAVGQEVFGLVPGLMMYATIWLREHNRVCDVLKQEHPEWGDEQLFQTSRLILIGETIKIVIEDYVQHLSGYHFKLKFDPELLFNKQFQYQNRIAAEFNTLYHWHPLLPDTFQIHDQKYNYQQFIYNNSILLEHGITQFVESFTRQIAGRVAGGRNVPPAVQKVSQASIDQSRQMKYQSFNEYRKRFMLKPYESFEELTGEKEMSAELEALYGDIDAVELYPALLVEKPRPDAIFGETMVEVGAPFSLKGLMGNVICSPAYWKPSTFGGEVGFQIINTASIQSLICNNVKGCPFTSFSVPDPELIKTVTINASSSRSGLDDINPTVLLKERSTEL

Structure (SMILES)	IC50 [1] [µM]	IC50 [2] [µM]	IC50 [3] [µM]
COc1cc(/C=C/c2ccc(F)cc2)cc(OC)c1	37.5		
COc1cc(/C=C/c2ccc([N+](=O)[O-])cc2)cc(OC)c1		10	5.94
COc1ccc(/C=C/c2ccc(O)c(O)c2)cc1	12.2		
COc1ccc(/C=C/c2ccc(OC)c(OC)c2)cc1	52		
Oc1ccc(/C=C/c2ccc(O)c(O)c2)cc1	12.7		
COc1cc(/C=C(/c2ccc(F)cc2)C(F)(F)F)cc(OC)c1	39	3	
CC/C(=C\c1ccc(C(F)(F)F)cc1)c1cc(O)cc(O)c1		0.99	
C/C(=C\c1ccc(O)c(O)c1)c1ccc(Cl)cc1	37.5		
Oc1cc(O)cc(/C=C/c2ccc(F)cc2)c1	52.1	51.3	
COc1ccc(/C=C/c2cccc(F)c2)cc1OC	38.8	3.2	
Oc1ccc(/C=C/c2cccc(F)c2)cc1O	10.3	11.5	
C/C(=C\c1cc(O)cc(O)c1)c1cccc(F)c1		4.9	2.54
CC/C(=C\c1ccc(N(C)C)cc1)c1cc(O)cc(O)c1		7.4	2.2
CC/C(=C\c1cc(OC)cc(OC)c1)c1ccc(OC)c(OC)c1	27.2		
CC/C(=C\c1cc(O)cc(O)c1)c1ccc(Cl)cc1	38.3	11.6	
CC/C(=C\c1cc(O)cc(O)c1)c1cccc(F)c1	25.7	3.5	17.7
CC/C(=C\c1cc(O)cc(O)c1)c1ccc(N(C)C)cc1		30.5	14.8
COc1cc(/C=C/c2ccc3ccccc3c2)cc(OC)c1	18.8		
COc1cccc(/C=C/c2ccc(OC)c(OC)c2)c1	17.3		

Structure (SMILES)	IC50 [1] [µM]	IC50 [2] [µM]	IC50 [3] [µM]
Oc1ccc(/C=C/c2ccc(F)cc2)cc1O	17.9		
COc1ccc(/C=C/c2ccc(N(C)C)cc2)cc1OC	34.7		
C/C(=C\c1cc(O)cc(O)c1)c1ccc(O)cc1		1.9	1.57
C/C(=C\c1cc(O)cc(O)c1)c1ccc(C(F)(F)F)cc1	34.2	0.97	
Oc1ccc(/C=C/c2ccc(C(F)(F)F)cc2)cc1O	14.8		
Oc1ccc(/C=C/c2ccc3ccccc3c2)cc1O	6.91		
COc1ccc(/C(=C/c2cc(OC)cc(OC)c2)C(F)(F)F)cc1	37.8		
COc1ccc(/C=C(/c2cc(OC)cc(OC)c2)C(F)(F)F)cc1		7.8	
COc1ccc(/C(C)=C/c2cc(O)cc(O)c2)cc1	35.2	12.4	16
COc1ccc(/C(C)=C/c2cc(OC)cc(OC)c2)cc1	27.1		
COc1ccc(/C(C)=C/c2ccc3ccccc3c2)cc1	48.2		
COc1ccc(/C(C)=C/c2cc(O)cc(O)c2)cc1OC	13.1	11.4	
C/C(=C\c1cc(O)cc(O)c1)c1ccc(Cl)cc1	39.2	5.3	
C/C(=C\c1ccc(C(F)(F)F)cc1)c1ccc(O)c(O)c1			1.74
C/C(=C\c1ccc2ccccc2c1)c1cc(O)cc(O)c1	42.3		
Oc1cc(O)cc(/C=C/c2ccc3ccccc3c2)c1		18.4	
C/C(=C\c1ccc(C(F)(F)F)cc1)c1cc(O)cc(O)c1		10.9	
CC/C(=C\c1cccc(F)c1)c1cc(O)cc(O)c1		5.4	
C/C(=C\c1ccc(N(C)C)cc1)c1cc(O)cc(O)c1		10.7	1.74

Structure (SMILES)	IC50 [1] [µM]	IC50 [2] [µM]	IC50 [3] [µM]
COc1cc(/C=C(/c2cccc(C(F)(F)F)c2)C(F)(F)F)cc(OC)c1	31.9		
COc1ccc(/C=C(/c2cccc(C(F)(F)F)c2)C(F)(F)F)cc1OC	25.5		
Oc1cc(O)cc(/C=C/c2cccc(F)c2)c1		16.5	0.82
Oc1cc(O)cc(/C=C/c2ccc(C(F)(F)F)cc2)c1	12.9	29.7	
O=[N+]([O-])c1ccc(/C=C/c2cc(O)cc(O)c2)cc1		2.2	31.6
CN(C)c1ccc(/C=C/c2cc(O)cc(O)c2)cc1		17.8	
C/C(=C\c1ccc(C(F)(F)F)cc1)c1ccc(O)cc1		36.3	0.47
C/C(=C\c1ccc(O)cc1)c1cc(O)cc(O)c1	26.2	1.9	1.78
COc1ccc(/C=C(\C)c2cc(O)cc(O)c2)cc1OC		10.6	12.8
C/C(=C\c1ccc(O)c(O)c1)c1ccc(O)cc1	21.3		
COc1cc(/C=C(\C)c2ccc(C(F)(F)F)cc2)cc(OC)c1		32.6	
C/C(=C\c1cccc(F)c1)c1cc(O)cc(O)c1		10.5	
CC/C(=C\c1cc(O)cc(O)c1)c1ccc2ccccc2c1		0.17	3.3
CC/C(=C\c1ccc(OC)c(OC)c1)c1cc(O)cc(O)c1		9.7	
COc1cc(/C=C/c2ccc(O)cc2)cc(OC)c1 [PTEROSTILBENE]	19.5	0.7	0.82
COc1ccc(/C=C/c2cc(O)cc(O)c2)cc1 [RESVERATROL 4'-METHYL ETHER]		25.8	19.6
Oc1ccc(/C=C/c2cc(O)cc(O)c2)cc1 [RESVERATROL]	16.1		
COc1ccc(/C=C/c2cc(OC)cc(OC)c2)cc1 [TRISMETHOXYRESVERATROL]	28.3		
